Test results taken from paper PMC4019989 (Clinical cancer research : an official journal of the …, 2009).
Where two headings read alike, the source gives them in different places.

Legend:
Plasma pharmacokinetics = format: in vivo, human; conditions: for AUCinf, Mean: included C0; for AUClast, Mean: includes C0; for half-life / C0 / Cmax / Tmax / clearance: human, plasma, iv
In short: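 Drug went in as an i.v. push over 1–2 min. Cycle 1 blood was drawn predose and at 5, 15, 30 min and 1, 2, 4 h postdose, plus predose and 30 min postdose on cycle 1 day 5 and day 1 of cycles 2 and 3. Plasma was assayed by validated LC/MS (lower limit of detection 0.10 μg/mL). Parameters came from pharmacokinetic analysis and modelling.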

[1] = tested on: relapsed or refractory hematologic malignancies; experiment: Antitumor activity; format: in vivo, human
In short: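 Relapsed/refractory MM, NHL, Hodgkin's or Waldenström's patients got the test compound as an i.v. push over 1–2 min on days 1–5, then 9 d rest (14-d cycles). Doses were 1.2–20 mg/m2, escalated in cohorts of three, continued until unacceptable toxicity or progression. Response used EBMT criteria (MM) and International Working Group criteria (NHL, Hodgkin's). For Waldenström's: complete = total resolution, partial = >50% resolution with no new disease.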

[2] = tested on: chymotrypsin-like activity of the proteasome; conditions: rats; i.v. for 5 consecutive days; multiple tissues; well tolerated; cited from earlier work
[3] = tested on: chymotrypsin-like activity of the proteasome; conditions: monkeys; i.v. for 5 consecutive days; multiple tissues; well tolerated; cited from earlier work
[4] = 11 mg/m^2 i.v. push, n = 2, plasma
[5] = 15 mg/m^2 i.v. push, n = 5, plasma
[6] = 20 mg/m^2 i.v. push, n = 4, plasma

## CC(C)C[C@H](NC(=O)[C@H](CCc1ccccc1)NC(=O)CN1CCOCC1)C(=O)N[C@@H](Cc1ccccc1)C(=O)N[C@@H](CC(C)C)C(=O)[C@@]1(C)CO1 [carfilzomib]
Plasma pharmacokinetics; [4]
  AUCinf, Mean: 4,463 g·mL/h
  AUClast, Mean: 4,457 ng·mL/h
Plasma pharmacokinetics; [5]
  AUCinf, Mean: 9,760 g·mL/h
  AUClast, Mean: 9,728 ng·mL/h
Plasma pharmacokinetics; [6]
  AUCinf, Mean: 23,660 g·mL/h
  AUClast, Mean: 23,123 ng·mL/h
Plasma pharmacokinetics
  half-life: < 30 min
Plasma pharmacokinetics; 11 mg/m2
  C0: 762 ng/mL
  Cmax: 90.2 ng/mL
  Tmax: 9 min
  clearance: 5060 mL/min
  half-life: 25.3 min
Plasma pharmacokinetics; 15 mg/m2
  C0: 2120 ng/mL
  Cmax: 326 ng/mL
  Tmax: 5.8 min
  clearance: 7050 mL/min
  half-life: 28.9 min
Plasma pharmacokinetics; 20 mg/m2
  C0: 5450 ng/mL
  Cmax: 683 ng/mL
  Tmax: 6 min
  clearance: 4130 mL/min
  half-life: 17.1 min
Plasma pharmacokinetics; patients, i.v. push
  clearance (in words): higher than liver blood flow
[1]; 28 of 29 patients evaluable, all responders treated at 11 mg/m^2 and higher
  Subjects achieving objective tumor responses: Four
[1]; across all dose cohorts and diagnoses
  Subjects with stable disease: nine
[1]; all cohorts
  Patients with progressive disease while on study: 15 patients
[1]; eight cycles
  Average duration on therapy of subjects with stable disease: 116 days
[1]; person with IgA MM, 11 mg/m^2
  IgA level by the end of the fifth cycle: 235 mg/dL
[1]; person with IgA MM, 11 mg/m^2, from 709 mg/dL
  IgA level within two cycles (10 doses): 297 mg/dL
[1]; person with Waldenström's macroglobulinemia, after two cycles of 15 mg/m^2
  reduction in serum M-protein: 25%
[1]; treated at or above 11 mg/m^2, two MM, one Waldenström's macroglobulinemia
  Objective responses in subjects with plasma cell dyscrasias: Three of six
[2]
  Proteasome (chymotrypsin-like activity) inhibition: > 80%
[3]
  Proteasome (chymotrypsin-like activity) inhibition: > 80%
